Data from PubChem BioAssay.
Values without a mark were called inactive. Records with an inconclusive call do not appear. Calls of active or inactive are those of the source.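 The calls were made as follows, unless noted: active = growth inhibition above 25% in both replicates, a cutoff set 3 SD above the mean; inconclusive = above 25% in only one replicate; inactive = the rest.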

Legend:
[1] = S. cerevisiae growth inhibition in permissive medium (OD615), pilot counter-assay for S. cerevisiae lifespan shortening project, permissive growth control (AID 705); details: OD615, 24 h, at 10 µM, active compounds read high
In short: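 Test system: Saccharomyces cerevisiae strain carrying genetically modified DeaD replicative-lifespan system; buffer or medium: SC raffinose/galactose permissive medium; dosing: one dose 10 µM, DMSO 0.25% final; times: 24 h exposure, 30 °C; measured by: OD at 615 nm; read-out basis: growth inhibition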

[2] = S. cerevisiae growth inhibition in restrictive medium, OD615, pilot screen, restrictive growth control, yeast lifespan reduction project (AID 706;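 active = growth inhibition above a set limit, 3 SD over mean compound inhibition, in both replicates, cut at about 43% in these data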;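 also: modified DeaD lifespan yeast strain shifted to restrictive glucose medium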); details: OD615, 48 h, at 10 µM, active compounds read high
In short: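 material = engineered S. cerevisiae DeaD strain | buffer or medium = glucose-based CSMM-D restrictive medium | dosing = one concentration, 10 µM final, 0.25% DMSO | schedule = 4 h pre-growth plus 48 h compound exposure, 30 °C | detection = OD615 absorbance reading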

[3] = doxorubicin toxicity protection in MRP-1 cells – H69AR cells, CellTiter-Glo, duplicate, MRP-1 activator project, pilot screen (AID 807;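 active = viability increase at or above a cutoff of the median across tested compounds plus 3 SD, cut at about 8.5% in these data, passing the limit was not always enough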;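 also: compound pretreatment 18-22 h then 72 h combined with doxorubicin; 0% = doxorubicin alone and 100% = vehicle without doxorubicin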); details: H69AR viability with doxorubicin, CellTiter-Glo luminescence; at 10 µM; active compounds read high
[4] = viability of HCT116 without oncogenic beta-catenin – human colon tumor cells, pilot screen (AID 823;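 active = cell viability at or below a set limit in both duplicate runs, the limit being the all-compound median minus 4 SD, cut at about 23% in these data, passing the limit was not always enough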;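 also: 0% = wells killed by 20 µM Hyamine and 100% = untreated DMSO cell wells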); details: HCT116 beta-catenin knockout viability, CellTiter-Glo, 60 h; at 10 µM; active compounds read low
[5] = viability of PTEN-null HCT116 cells – cell-based, HCT116 clonal line, CellTiter-Glo, pilot screen (AID 824;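 active = viability at or below 27.92% in each of two runs, the all-compound median minus 4 SD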;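 also: 0% = 20 µM Hyamine control and 100% = vehicle cell control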); details: HCT116 PTEN-deleted viability, 60 h, at 10 µM, active compounds read low
[6] = RAM pathway blockade in budding yeast – dse1pr::URA3 reporter, 5-FOA selection, pilot screen (AID 869;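 active = inhibition over a set limit, the all-compound mean plus 3 SD, in both replicate runs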;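 also: 0% = DMSO wells with no growth and 100% = 10 µM 1-NA-PP1 with full growth; RAM network block rescues cells from 5-FOA so hits raise OD615 growth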); details: S. cerevisiae dse1pr::URA3 5-FOA growth, OD615, 2 d; at 10 µM; active compounds read high; strain carries analog-sensitive mutant Cbk1 kinase
[7] = RAM signaling pathway blockade in yeast – S. cerevisiae, Pdr1DBD-CYC8 efflux-inhibited sensitized strain, primary screen (AID 1298;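 active = RAM network inhibition above 8.4% in each of two replicates, 3 SD over the compound average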;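 also: 0% = DMSO untreated cells without growth and 100% = 10 µM 1-NA-PP1 full growth; higher means more yeast growth rescued from 5-FOA killing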); details: S. cerevisiae cbk1-as DSE1-URA3 strain, 5-FOA growth OD615, 2 d; at 50 µM; active compounds read high

| SMILES | growth inhibition [1] [%] | growth inhibition [2] [%] | viability increase [3] | viability [4] [%] | viability [5] [%] | inhibition [6] [%] | RAM network inhibition [7] [%] |
| --- | --- | --- | --- | --- | --- | --- | --- |
| Cc1c(C(=O)NCc2cccnc2)oc2ccccc12 | -3.83 | -5.65 | -3.9% | 99.2 | 87 | 1.27 | 1.07 |
| COc1ccc(-c2nnc(NC(=O)C(C)C)s2)c(OC)c1 | -18.6 | -10.3 | -2.16% | 96 | 88.8 | 4.28 | 9.53 |
| CCOC(=O)N1CCC(Nc2cc(C)nc3c(-c4ccccc4OC)c(C)nn23)CC1 | -2.85 | -0.57 | -6.98% | 81.3 | 67.8 | 0.325 | 4.72 |
| COc1ccc(CN2CC34C=CC(O3)C(C(=O)O)C4C2=O)cc1 (configuration not stated) | -1.83 | -0.315 | -0.17% | 92.6 | 97.1 | 0.585 | 3.17 |
| COc1ccc(S(=O)(=O)N2CCC(C(=O)N3CCc4ccccc4C3)CC2)cc1OC | 1.07 | 1.26 | -2.24% | 89.4 | 87.6 | -0.455 | 5.37 |
| O=S(=O)(NCCO)c1cccc2cccnc12 | -8.73 | -10.2 | -1.21% | 94 | 85.4 | 1.24 | -0.64 |
| Cc1ccc(-c2nc(NC(=O)CSc3nnc4scc(-c5ccccc5)n34)ns2)cc1 | 0.135 | 0.99 | 1.17% | 74 | 66.8 | 2.42 | 5.6 |
| COc1ccc(CCNC(=O)COC(=O)c2cnc(C)cn2)cc1OC | -8.52 | -14.6 | 1.73% | 106 | 100 | 0.395 | 2.42 |
| O=C(COc1ccc(F)cc1)Nc1nccs1 | -3.23 | 4.43 | 2.32% | 103 | 90.2 | 3.26 | 5.34 |
| COc1cccc(NC(=O)CN2C(=O)COc3ccc(Cl)cc32)c1 | -12.2 | -17.7 | -0.8% | 90 | 84.7 | 0.405 | 0.31 |
| Cc1ccccc1Cn1c(=O)[nH]c2ccccc21 | -1.87 | 4.58 | 0.06% | 96.5 | 88.5 | 1.9 | 4.55 |
| CCOc1ccc(C(=O)Nc2c3c(nn2-c2cccc(C)c2C)CS(=O)C3)cc1 (configuration not stated) | -1.6 | 3.53 | -0.32% | 98.4 | 96.2 | 1.62 | 2.34 |
| COc1ccc2ccccc2c1C1CC(=O)N2CN(Cc3ccco3)CSC2=C1C#N (configuration not stated) | 1.42 | 16.4 | -5.39% | 82.5 | 80.9 | 3.5 | 3.82 |
| Cc1cc(Nc2ccc(Br)c(C)c2)n2nc(C)nc2n1 | -8.54 | 4.61 | -6.94% | 80.9 | 84.9 | 0.65 | 6.84 |
| CCCC12CN3CC(CCC)(CN(C1)C3C(O)C(O)C(O)CO)C2=O (configuration not stated) | 4.31 | 7.78 | 0.62% | 99.7 | 100 | 1.27 | 3.47 |
| Cn1nc(-c2ccc(Cl)cc2)c2cc(C(=O)NCc3ccco3)sc21 | -1.08 | -3.58 | -7.27% | 59.6 | 47 | 2.54 | 5.89 |
| CC1CCCN(C(C(=O)Nc2ccc3c(c2)OCO3)c2ccccc2)C1 (configuration not stated) | -8.14 | 5.27 | -3.45% | 79.6 | 79.4 | 1.85 | 1.67 |
| Cn1nc(-c2ccc(Cl)cc2)c2cc(C(=O)NCC3CCCO3)sc21 (configuration not stated) | 1.54 | 17.7 | -5.84% | 65.9 | 60.2 | -0.13 | -2.54 |

| SMILES | growth inhibition [1] [%] | growth inhibition [2] [%] | viability increase [3] | viability [4] [%] | viability [5] [%] | inhibition [6] [%] | RAM network inhibition [7] [%] |
| --- | --- | --- | --- | --- | --- | --- | --- |
| O=C(C1CCCCN1S(=O)(=O)c1ccc(F)cc1)N1CCN(c2ccccc2F)CC1 (configuration not stated) | -14.1 | -8.47 | -1.06% | 80.8 | 82.9 | -0.01 | 1.9 |
| O=C(NCc1cccs1)C1CCN(S(=O)(=O)c2cccc3cccnc23)CC1 | -3.73 | -6.17 | -0.65% | 93 | 90.7 | -0.03 | 1.45 |
| COC(=O)C(C(=O)OC)=C(/C=C/N(C)C)N(C)C | -16.7 | -1.41 | -0.39% | 99.2 | 101 | 1.26 | 2.7 |
| O=c1c2ccccc2nnn1CSc1nnc(-c2ccco2)o1 | -8.6 | 2.08 | -4.5% | 83.3 | 86.5 | 0.57 | 0.46 |
| COC(=O)c1ccccc1Nc1cc(C)nc2nc(C)nn12 | -5.25 | 0.455 | -3.74% | 105 | 115 | -0.315 | 1.72 |
| Cc1ccc(OCCNC(=O)c2ccccc2N)cc1 | 1.82 | -18.1 | -2.73% | 103 | 97.6 | 0.785 | -0.05 |
| COCCCN(C(=O)Cn1ncc2c(=O)oc3ccc(C)cc3c21)C(C)c1ccncc1 (configuration not stated) | -16 | -27.4 | -1.85% | 103 | 98.3 | 1.15 | 0.85 |
| COc1ccccc1CNC(=O)Cn1cc2c(n1)CCCC2 | -6.06 | -7.73 | 13.7% (active) | 107 | 101 | 0.685 | 3.05 |
| O=C(CSc1nnc(Cc2cc(=O)[nH]c(=O)[nH]2)n1-c1ccc(F)cc1)NC1CCCC1 | -14.8 | -7.13 | -1.18% | 105 | 102 | 0.96 | 6.6 |
| COc1cccc(-n2nnc3c(=O)n(CC(=O)NCC4CCCO4)cnc32)c1 (configuration not stated) | 2.81 | -2.83 | 0.22% | 101 | 93.7 | -0.415 | 5.27 |
| COC(=O)c1ccc2c(c1)N(Cc1nc(-c3cccc(C)c3)oc1C)C(=O)C1CCCN21 (configuration not stated) | -13 | -8.79 | -2.37% | 92 | 84.3 | 2.06 | 5.71 |
| CCNS(=O)(=O)c1ccc(NC(=O)c2cccnc2)cc1 | 1.24 | 8.7 | 0.48% | 95 | 99.6 | 1.61 | 6.74 |
| COc1ccc(CNC(=O)CN(c2cc(C)cc(C)c2)S(=O)(=O)c2c(C)noc2C)cc1 | -24.7 | -27.1 | -4.08% | 97.1 | 89.2 | 1.92 | 3.21 |
| CCC(CO)N=CC1=C(O)C(C(=O)c2ccccc2)CCC1=O (configuration not stated) | -10.4 | -14.8 | 1.63% | 96.5 | 105 | 0.62 | 2.38 |
| Cc1cc(C)c(S(=O)(=O)Nc2ccc(OCC(=O)O)cc2)c(C)c1 | -6.34 | -3.2 | -0.81% | 93.7 | 90.5 | -0.28 | -0.63 |
| COc1ccccc1NC(=O)C1=C(C)NC(=O)NC1c1ccccc1F (configuration not stated) | -7.88 | -13.5 | -0.75% | 99.2 | 107 | 1.82 | 2.41 |
| CCN(CC)S(=O)(=O)c1ccc(-c2nnc3sc4cccc(C)c4n23)cc1 | -22.7 | -11.5 | -2.97% | 73.4 | 72.9 | 2 | 3.69 |
| Cc1ccoc1C(=O)NCc1occc1C(=O)O | -12.6 | -16.8 | -3.44% | 96.2 | 93.1 | -0.575 | 1.58 |
